The assay relates to Staphylococcus aureus. Description: Antibacterial activity against methicillin resistant Staphylococcus aureus FPR3757 assessed as inhibition of bacterial growth incubated for 24 hrs by CLSI based method. Type of assay: functional. The following applies: read-out: MIC100. An outline of the steps: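 It was mixed 1:1 with twofold serial compound dilutions and incubated stationary at 37 °C for 24 h. MIC was the lowest concentration giving complete inhibition of observable growth, with an oxacillin control.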

Values after ≈ are worked out from the molar mass of the structure shown.

Take `COc1ccc2c(Nc3ccc(F)c(F)c3)cc(C(F)(F)F)nc2c1`: the MIC is above 32 µg/mL.

Regarding `FC(F)(F)Oc1cccc2c(Nc3ccc(C(F)(F)F)cn3)cc(C(F)(F)F)nc12`, the MIC is 1 µg/mL (≈ 2.27 µM).

Consider `CCc1ccc2c(O)cc(C(F)(F)F)nc2c1`, for which the MIC came out at 640 µg/mL (≈ 2650 µM).

As to `O=c1cc(C(F)(F)F)[nH]c2cc(C(F)(F)F)cc(Nc3ccc(C(F)(F)F)nn3)c12`, the MIC turned out to be 1 µg/mL (≈ 2.26 µM).

For the compound `CC(=O)c1cccc(Nc2cc(C(F)(F)F)nc3cc(C(F)(F)F)ccc23)c1`, the MIC was above 128 µg/mL.

Take `OC1CCCN(c2cc(C(F)(F)F)nc3cc(C(F)(F)F)ccc23)C1` (stereo not given): the MIC is above 32 µg/mL.

For `FC(F)(F)Oc1cccc(Nc2cc(C(F)(F)F)nc3c(OC(F)(F)F)cccc23)c1`, the MIC was determined as 1 µg/mL (≈ 2.19 µM).

Regarding `FC(F)(F)c1ccc(Nc2cc(N3CCOCC3)c3ccc(C(F)(F)F)cc3n2)nc1`, the MIC was 8 µg/mL (≈ 18.1 µM).

Turning to `FC(F)c1cc(Nc2ccc(Cl)c(Cl)c2)c2ccc(C(F)(F)F)cc2n1`, the MIC is 1 µg/mL (≈ 2.46 µM).

In the case of `FC(F)(F)Oc1cccc(Nc2cc(C(F)(F)F)nc3cc(OC(F)(F)F)ccc23)c1`, the MIC is 1 µg/mL (≈ 2.19 µM).

As for `FC(F)(F)c1ccc2c(N3CCOCC3)cc(C(F)(F)F)nc2c1`, the MIC is above 32 µg/mL.

`O=c1cc(C(F)(F)F)[nH]c2cc(C(F)(F)F)cc(N3CCOCC3)c12`: the MIC was above 32 µg/mL.

`O=C1Cc2cc(Nc3cc(C(F)(F)F)nc4cc(C(F)(F)F)ccc34)ccc2N1`: the MIC was above 32 µg/mL.

For `COc1ccc2c(Nc3cccc(OC(F)(F)F)c3)cc(C(F)(F)F)nc2c1`, the MIC was above 32 µg/mL.

Regarding `COc1ccc2c(Nc3ccc(Cl)c(Cl)c3)cc(C(F)(F)F)nc2c1`, the MIC was 2 µg/mL (≈ 5.17 µM).

The values above are taken from ChEMBL document CHEMBL5150021, “Identification of 5-(Aryl/Heteroaryl)amino-4-quinolones as Potent Membrane-Disrupting Agents to Combat Antibiotic-Resistant Gram-Positive Bacteria” (J Med Chem, 2022).
